Laboratory results: ChEMBL document CHEMBL4229374 (Eur J Med Chem, 2018)
Active and inactive are the calls of the source. The rule behind the calls is not given here.

Key:
[1] = target: T1, Aldo-keto reductase family 1 member C3 (Homo sapiens, UniProt P42330); assay: Inhibition of recombinant N-terminal GST-tagged human AKR1C3 expressed in Escherichia coli BL21 (DE) Codon Plus RP cells using S-tetralol as substrate in presence of NADP+ by fluorimetric analysis
T1 sequence (P42330 whole entry): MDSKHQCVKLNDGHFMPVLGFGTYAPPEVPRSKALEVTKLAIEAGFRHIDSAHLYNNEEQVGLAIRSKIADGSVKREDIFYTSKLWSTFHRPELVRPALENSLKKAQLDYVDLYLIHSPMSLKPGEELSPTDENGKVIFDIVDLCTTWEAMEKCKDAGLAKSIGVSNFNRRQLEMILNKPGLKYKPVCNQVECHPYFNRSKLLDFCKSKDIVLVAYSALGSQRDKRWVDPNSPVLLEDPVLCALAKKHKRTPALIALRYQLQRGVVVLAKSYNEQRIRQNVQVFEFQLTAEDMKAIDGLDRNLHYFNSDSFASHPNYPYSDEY

[2] = test system: CWR22R; assay: Antiproliferative activity against human 22Rv1 cells after 72 hrs by sulforhodamine B colorimetric assay; assay type: functional, cell-based; conditions: 22Rv1, 72 h
[3] = target: T2, COX1 (prostaglandin G/H synthase 1) (Ovis aries, UniProt P05979); assay: Inhibition of ovine COX1 assessed as reduction in PGF2alpha production at 100 uM by ELISA; conditions: sheep, ovine COX1 enzyme
T2 sequence (P05979 whole entry): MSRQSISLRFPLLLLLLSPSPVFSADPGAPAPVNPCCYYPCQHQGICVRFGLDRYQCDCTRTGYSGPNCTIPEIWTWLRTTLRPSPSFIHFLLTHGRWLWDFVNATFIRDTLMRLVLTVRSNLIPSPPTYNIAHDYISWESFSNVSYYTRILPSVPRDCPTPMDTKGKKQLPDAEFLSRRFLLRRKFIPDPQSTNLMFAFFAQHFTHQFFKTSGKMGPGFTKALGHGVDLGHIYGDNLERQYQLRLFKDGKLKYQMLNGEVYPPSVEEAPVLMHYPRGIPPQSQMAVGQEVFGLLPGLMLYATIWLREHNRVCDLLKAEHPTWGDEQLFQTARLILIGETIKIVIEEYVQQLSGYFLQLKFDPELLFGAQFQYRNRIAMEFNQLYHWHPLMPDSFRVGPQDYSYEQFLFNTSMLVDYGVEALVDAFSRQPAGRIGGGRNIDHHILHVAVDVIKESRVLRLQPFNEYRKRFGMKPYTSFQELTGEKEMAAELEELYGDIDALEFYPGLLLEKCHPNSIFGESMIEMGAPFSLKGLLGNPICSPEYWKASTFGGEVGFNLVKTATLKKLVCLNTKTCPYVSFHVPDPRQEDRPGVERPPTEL
Method in brief: (§1)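 Ovine COX1 or human COX2 reaction in a commercial inhibitor screening kit. PGH2 formed is reduced with SnCl2 to PGF2α, which is quantified by enzyme immunoassay (absorbance). Single-point inhibition at 100 µM given as % ± SE. IC50 by linear regression. Mean ± SE of at least three experiments.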

[4] = target: T3, Aldo-keto reductase family 1 member C2 (Homo sapiens, UniProt P52895); assay: Inhibition of recombinant N-terminal GST-tagged human AKR1C2 expressed in Escherichia coli BL21 (DE) Codon Plus RP cells using S-tetralol as substrate in presence of NADP+ by fluorimetric analysis
T3 sequence (P52895 whole entry): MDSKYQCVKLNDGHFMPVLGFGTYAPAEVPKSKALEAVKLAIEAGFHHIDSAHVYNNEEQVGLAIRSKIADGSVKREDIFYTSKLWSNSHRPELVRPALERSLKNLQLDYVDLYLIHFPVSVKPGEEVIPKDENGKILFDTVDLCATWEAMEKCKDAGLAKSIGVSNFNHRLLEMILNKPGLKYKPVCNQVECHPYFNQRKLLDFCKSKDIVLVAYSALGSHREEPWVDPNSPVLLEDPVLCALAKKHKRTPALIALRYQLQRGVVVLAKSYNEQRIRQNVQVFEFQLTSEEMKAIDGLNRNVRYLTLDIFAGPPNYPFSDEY
Method in brief: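 GST-tagged AKR1C2 purified on glutathione sepharose with thrombin cleavage. Percent inhibition from initial velocities versus solvent controls. IC50 as means of two experiments, each in triplicate.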

[5] = target: T4, Prostaglandin G/H synthase 1 (Ovis aries, UniProt P05979); assay: Inhibition of ovine COX1 assessed as reduction in PGF2alpha production by ELISA; method in brief: as §1
T4 sequence (P05979 whole entry): T2 sequence (P05979 whole entry)

[6] = target: Prostaglandin G/H synthase 2 (Homo sapiens) (UniProt P35354); assay: Inhibition of human COX2 assessed as reduction in PGF2alpha production at 100 uM by ELISA; conditions: human COX2 enzyme
Prostaglandin G/H synthase 2 (Homo sapiens), sequence (P35354 whole entry, looked up): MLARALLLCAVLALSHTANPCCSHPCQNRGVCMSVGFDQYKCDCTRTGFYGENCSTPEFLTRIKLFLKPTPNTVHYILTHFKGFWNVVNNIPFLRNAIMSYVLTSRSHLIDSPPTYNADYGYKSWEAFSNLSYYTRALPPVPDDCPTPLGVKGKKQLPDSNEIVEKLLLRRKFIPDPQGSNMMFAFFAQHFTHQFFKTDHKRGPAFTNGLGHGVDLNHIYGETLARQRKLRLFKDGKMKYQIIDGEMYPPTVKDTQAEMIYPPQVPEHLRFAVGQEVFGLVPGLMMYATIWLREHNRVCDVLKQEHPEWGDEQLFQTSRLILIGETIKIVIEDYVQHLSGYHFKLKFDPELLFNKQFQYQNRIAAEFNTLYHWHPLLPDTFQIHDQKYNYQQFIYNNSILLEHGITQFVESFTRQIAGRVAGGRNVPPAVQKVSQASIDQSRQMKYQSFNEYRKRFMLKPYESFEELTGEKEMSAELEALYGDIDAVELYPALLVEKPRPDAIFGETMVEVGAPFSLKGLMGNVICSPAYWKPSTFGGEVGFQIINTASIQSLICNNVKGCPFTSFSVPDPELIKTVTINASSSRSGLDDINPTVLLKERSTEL

[7] = test system: CWR22R; assay: Synergistic antiproliferative activity against human 22Rv1 cells assessed as reduction in cell viability at 20 uM after 72 hrs in presence of enzalutamide by sulforhodamine B colorimetric proliferation assay; assay type: functional
[8] = test system: CWR22R; assay: Synergistic antiproliferative activity against human 22Rv1 cells assessed as reduction in cell viability at 20 uM after 72 hrs in presence of abiraterone by sulforhodamine B colorimetric proliferation assay; assay type: functional
[9] = test system: CWR22R; assay: Reduction in PSA expression level in human 22Rv1 cells by Western blot analysis; assay type: functional, cell-based
Method in brief: (§2)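 22RV1 treated for 72 h at three concentrations. Viable cells lysed in RIPA buffer with protease inhibitors, protein measured by Bradford, 20 µg run on SDS-PAGE and transferred to nitrocellulose. Probed overnight at 4 °C with goat polyclonal anti-PSA (1:500), β-actin as reference, HRP secondary, ECL detection; Ponceau staining as loading check.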

[10] = test system: CWR22R; assay: Reduction in PSA expression level in human 22Rv1 cells at 1 to 30 uM by Western blot analysis; assay type: functional, cell-based; method in brief: as §2
[11] = test system: CWR22R; assay: Antiproliferative activity against human 22Rv1 cells assessed as inhibition of cell proliferation at 100 uM after 72 hrs by sulforhodamine B colorimetric assay; assay type: functional; conditions: 22Rv1, 72 h
[12] = target: T5, Aldo-keto reductase family 1 member C3 (Homo sapiens) (UniProt P42330); assay: Inhibition of AKR1C3-mediated testosterone production in human 22Rv1 cells preincubated for 1 hr followed by androstenedione addition and measured after 24 hrs by ELISA; assay type: cell-based
T5 sequence (whole entry): T1 sequence (P42330 whole entry)
Method in brief: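 22RV1 at 30,000 cells/well in RPMI with 10% charcoal-stripped serum, 37 °C, 5% CO2, 24 h. Inhibitor added at 4 concentrations for 1 h, then androstenedione 28 nM; further 24 h. Testosterone in supernatant quantified by ELISA. Means of two separate experiments, each in triplicate.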

[13] = test system: CWR22R; assay: Potency index, ratio of IC50 for flufenamic acid to IC50 for test compound for antiproliferative activity against human 22Rv1 cells after 72 hrs by sulforhodamine B colorimetric assay; assay type: functional

IC50 [1] [µM]	inhibition at 100 µM [3] [%]	IC50 [4] [µM]	IC50 [5] [µM]	inhibition at 100 µM [6] [%]	inhibition [12]	SMILES	IC50 [2] [µM]	Activity [7]	Activity [8]	Activity [9]	Activity [10]	inhibition at 100 µM [11] [%]	Ratio IC50 [13]
0.31	0	4.29	> 100	4.3		Oc1noc2cccc(Nc3cccc(S(F)(F)(F)(F)F)c3)c12	64.9						
3.48	29	66.9	> 100	0		Oc1noc2ccc(Nc3cccc(C(F)(F)F)c3)cc12	74.8						
	2.1	119	> 100	0		Oc1noc2cccc(Nc3cc(C(F)(F)F)cc(C(F)(F)F)c3)c12		10 - 25%	10 - 25%				
0.4	0	108	> 100	0.87		COc1ccc(Cn2nnc(O)c2C(=O)Nc2cccc(C(F)(F)F)c2)cc1OC	59.2			Dose-dependent effect			
0.55	29	4.38	> 100	13		Oc1noc2cccc(Nc3cccc(C(F)(F)F)c3)c12	64.8						
						COc1ccc(Cn2nnc(O)c2C(=O)Nc2cccc(C(F)(F)F)c2)cc1					inactive		
1.41	0	5.7	> 100	0.37		O=[N+]([O-])c1cccc(Nc2cccc3onc(O)c23)c1	> 100					31.1	
0.19	0	54.9	> 100	0	Dose-dependent effect	O=C(Nc1cccc(C(F)(F)F)c1)c1c(O)nnn1Cc1ccc(OC(F)(F)F)cc1	31.3	10 - 25%	10 - 25%	Dose-dependent effect			>=4
